# Reference: ChEMBL document CHEMBL1145835, “Novel potent 5-HT(1F) receptor agonists: structure-activity studies of a series of substituted N-[3-(1-methyl-4-piperidinyl)-1H-pyrrolo[3,2-b]pyridin-5-yl]amides” (J Med Chem, 2003)
# System: Cavia porcellus
# Assay: In vivo efficacy in neurogenic plasma protein extravasation screen using guinea pig neurogenic PPE assay (1 ng/kg, po) at 1 hr postdose
# Format: functional
# Method in brief: (§1)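 Guinea pig neurogenic dural PPE screen. Single oral dose of 1 ng/kg, then unilateral trigeminal ganglion stimulation with Evan's blue-labelled plasma protein leakage. Read-out is the fluorescence ratio of stimulated to unstimulated dura at 1 h or 24 h postdose. A ratio near 1 means full efficacy; near 1.8 means ineffective.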
row,SMILES,Efficacy
1,CN1CCC(c2c[nH]c3ccc(NC(=O)c4ccccc4)nc23)CC1,1.1
2,CN1CCC(c2c[nH]c3ccc(NC(=O)C4CC4)nc23)CC1,1.4
3,CN1CCC(c2c[nH]c3ccc(NC(=O)c4ccsc4)nc23)CC1,1

# Target: T1, 5-hydroxytryptamine receptor 1F (Homo sapiens, UniProt P30939)
# T1 sequence (P30939 whole entry): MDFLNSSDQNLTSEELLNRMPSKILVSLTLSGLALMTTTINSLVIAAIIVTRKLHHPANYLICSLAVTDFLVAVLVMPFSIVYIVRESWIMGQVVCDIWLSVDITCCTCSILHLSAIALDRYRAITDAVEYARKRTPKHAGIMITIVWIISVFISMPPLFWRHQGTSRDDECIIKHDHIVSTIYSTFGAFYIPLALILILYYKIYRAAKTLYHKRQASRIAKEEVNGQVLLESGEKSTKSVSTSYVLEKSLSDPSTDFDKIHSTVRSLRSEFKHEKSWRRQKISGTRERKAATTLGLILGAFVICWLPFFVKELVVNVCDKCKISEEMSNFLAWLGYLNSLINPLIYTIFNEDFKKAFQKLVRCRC
# Assay: In vitro effective concentration for stimulation of [35S]GTP-gamma-S, binding in mouse LM(tk-)cells expressing the human 5-hydroxytryptamine 1F receptor
# Format: functional
row,SMILES,EC50 [nM]
1,CN1CCC(c2c[nH]c3ccc(NC(=O)c4cccs4)nc23)CC1,15
2,CN1CCC(c2c[nH]c3ccc(NC(=O)c4ccccn4)nc23)CC1,25
3,CN1CCC(c2c[nH]c3ccc(NC(=O)C4CCC4)nc23)CC1,21
4,CN1CCC(c2c[nH]c3ccc(NC(=O)c4ccco4)nc23)CC1,11
5,CN1CCC(c2c[nH]c3ccc(NC(=O)C4CC4)nc23)CC1,34
6,CN1CCC(c2c[nH]c3ccc(NC(=O)c4ccoc4)nc23)CC1,11
7,CN1CCC(c2c[nH]c3ccc(NC(=O)c4ccncc4)nc23)CC1,11
8,CN1CCC(c2c[nH]c3ccc(NC(=O)c4ccsc4)nc23)CC1,9.4
9,CCCC(=O)Nc1ccc2[nH]cc(C3CCN(C)CC3)c2n1,13

# Target: T2, 5-hydroxytryptamine receptor 1F (Homo sapiens) (UniProt P30939)
# T2 sequence (whole entry): T1 sequence (P30939 whole entry)
# Assay: Maximum stimulation of [35S]GTP-gamma-S, binding expressed relative to the maximal effect of 5-hydroxytryptamine […]
# Format: functional
row,SMILES,Emax [%]
1,CN1CCC(c2c[nH]c3ccc(NC(=O)c4cccs4)nc23)CC1,61
2,CN1CCC(c2c[nH]c3ccc(NC(=O)c4ccccn4)nc23)CC1,63
3,CN1CCC(c2c[nH]c3ccc(NC(=O)C4CCC4)nc23)CC1,81
4,CN1CCC(c2c[nH]c3ccc(NC(=O)c4ccco4)nc23)CC1,82
5,CN1CCC(c2c[nH]c3ccc(NC(=O)C4CC4)nc23)CC1,77
6,CN1CCC(c2c[nH]c3ccc(NC(=O)c4ccoc4)nc23)CC1,88
7,CN1CCC(c2c[nH]c3ccc(NC(=O)c4ccncc4)nc23)CC1,97
8,CN1CCC(c2c[nH]c3ccc(NC(=O)c4ccsc4)nc23)CC1,84
9,CCCC(=O)Nc1ccc2[nH]cc(C3CCN(C)CC3)c2n1,94

# Organism: Oryctolagus cuniculus
# Assay: In vitro contractile response in rabbit saphenous vein
# Format: functional
# Method in brief: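 Rabbit saphenous vein rings. Maximal contraction is expressed as % of the contraction induced by KCl (67 mM), with the concentration giving the maximal response recorded. Means (SEM) of three to seven determinations.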
row,SMILES,Response [%]
1,CN1CCC(c2c[nH]c3ccc(NC(=O)C4CCC4)nc23)CC1,17
2,CN1CCC(c2c[nH]c3ccc(NC(=O)c4ccccc4)nc23)CC1,0
3,CN1CCC(c2c[nH]c3ccc(NC(=O)C4CC4)nc23)CC1,2.3
4,CN1CCC(c2c[nH]c3ccc(NC(=O)c4ccsc4)nc23)CC1,0
5,CCCC(=O)Nc1ccc2[nH]cc(C3CCN(C)CC3)c2n1,12.4

# System: Cavia porcellus
# Assay: In vivo efficacy in neurogenic plasma protein extravasation screen using guinea pig neurogenic PPE assay (1 ng/kg, po) at 24 hr postdose
# Format: functional
# Method in brief: as §1
row,SMILES,Efficacy
1,CN1CCC(c2c[nH]c3ccc(NC(=O)c4ccccc4)nc23)CC1,1.6
2,CN1CCC(c2c[nH]c3ccc(NC(=O)c4ccsc4)nc23)CC1,1.6

# Target: T3, 5-hydroxytryptamine receptor 1A (Homo sapiens, UniProt P08908)
# T3 sequence (P08908 whole entry): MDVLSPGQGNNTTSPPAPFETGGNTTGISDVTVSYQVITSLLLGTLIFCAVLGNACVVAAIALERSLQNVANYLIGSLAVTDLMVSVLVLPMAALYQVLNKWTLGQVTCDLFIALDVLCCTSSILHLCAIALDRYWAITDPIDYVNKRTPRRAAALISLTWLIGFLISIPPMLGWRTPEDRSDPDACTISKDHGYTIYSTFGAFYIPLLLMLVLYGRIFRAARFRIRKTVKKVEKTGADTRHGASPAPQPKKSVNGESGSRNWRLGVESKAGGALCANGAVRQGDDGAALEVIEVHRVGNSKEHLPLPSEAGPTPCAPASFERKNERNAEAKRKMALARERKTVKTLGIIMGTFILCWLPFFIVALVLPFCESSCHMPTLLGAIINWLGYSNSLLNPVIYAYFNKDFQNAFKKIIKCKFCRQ
# Assay: In vitro binding affinity by radioligand binding assay using cell line expressing human 5-hydroxytryptamine 1A receptor
# Method in brief: (§2)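 Ki (nM) from radioligand binding on cell lines each expressing one human serotonin receptor subtype. Values are means of at least three determinations with SEM. ND: Ki not determined, when a 10⁻⁷ M test ligand gave <50% displacement of radioligand.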
row,SMILES,Ki [nM]
1,CN1CCC(c2c[nH]c3ccc(NC(=O)c4cccs4)nc23)CC1,350
2,CN1CCC(c2c[nH]c3ccc(NC(=O)C4CCCC4)nc23)CC1,2000
3,Cc1cccc(C(=O)Nc2ccc3[nH]cc(C4CCN(C)CC4)c3n2)c1,100
4,CN1CCC(c2c[nH]c3ccc(NC(=O)c4ccccn4)nc23)CC1,41
5,CN1CCC(c2c[nH]c3ccc(NC(=O)c4ccccc4[N+](=O)[O-])nc23)CC1,64
6,CN1CCC(c2c[nH]c3ccc(NC(=O)C4CCC4)nc23)CC1,2000
7,CN1CCC(c2c[nH]c3ccc(NC(=O)c4ccco4)nc23)CC1,560
8,CN1CCC(c2c[nH]c3ccc(NC(=O)c4ccccc4)nc23)CC1,72
9,CN1CCC(c2c[nH]c3ccc(NC(=O)C4CC4)nc23)CC1,1400
10,CN1CCC(c2c[nH]c3ccc(NC(=O)c4ccoc4)nc23)CC1,840
11,CN1CCC(c2c[nH]c3ccc(NC(=O)c4ccncc4)nc23)CC1,40
12,CN1CCC(c2c[nH]c3ccc(NC(=O)c4ccsc4)nc23)CC1,400

# Target: 5-hydroxytryptamine receptor 1D (Homo sapiens, UniProt P28221)
# Sequence (P28221 whole entry): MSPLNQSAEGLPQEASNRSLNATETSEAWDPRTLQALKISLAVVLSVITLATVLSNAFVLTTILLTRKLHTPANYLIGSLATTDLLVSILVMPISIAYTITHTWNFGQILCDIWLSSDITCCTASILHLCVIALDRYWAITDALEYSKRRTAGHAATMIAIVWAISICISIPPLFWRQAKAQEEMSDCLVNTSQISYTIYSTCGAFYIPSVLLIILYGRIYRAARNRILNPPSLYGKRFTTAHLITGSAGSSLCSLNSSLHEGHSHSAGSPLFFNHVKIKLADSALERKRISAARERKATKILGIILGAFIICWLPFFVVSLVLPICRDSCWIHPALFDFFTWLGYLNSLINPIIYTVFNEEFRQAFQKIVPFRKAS
# Assay: In vitro binding affinity by radioligand binding assay using cell line expressing human 5-hydroxytryptamine 1D receptor
# Method in brief: as §2
row,SMILES,Ki [nM]
1,CN1CCC(c2c[nH]c3ccc(NC(=O)c4cccs4)nc23)CC1,650
2,CN1CCC(c2c[nH]c3ccc(NC(=O)C4CCCC4)nc23)CC1,740
3,Cc1cccc(C(=O)Nc2ccc3[nH]cc(C4CCN(C)CC4)c3n2)c1,490
4,CN1CCC(c2c[nH]c3ccc(NC(=O)c4ccccn4)nc23)CC1,820
5,CN1CCC(c2c[nH]c3ccc(NC(=O)c4ccccc4[N+](=O)[O-])nc23)CC1,170
6,CN1CCC(c2c[nH]c3ccc(NC(=O)C4CCC4)nc23)CC1,900
7,CN1CCC(c2c[nH]c3ccc(NC(=O)c4ccco4)nc23)CC1,930
8,CN1CCC(c2c[nH]c3ccc(NC(=O)c4ccccc4)nc23)CC1,1000
9,CN1CCC(c2c[nH]c3ccc(NC(=O)C4CC4)nc23)CC1,1800
10,CN1CCC(c2c[nH]c3ccc(NC(=O)c4ccoc4)nc23)CC1,1100
11,CN1CCC(c2c[nH]c3ccc(NC(=O)c4ccncc4)nc23)CC1,420
12,CN1CCC(c2c[nH]c3ccc(NC(=O)c4ccsc4)nc23)CC1,810

# Target: T1, 5-hydroxytryptamine receptor 1F
# Assay: In vitro binding affinity was determined by radioligand binding assay using cell line expressing human 5-hydroxytryptamine 1F receptor
# Method in brief: as §2
row,SMILES,Ki [nM]
1,CN1CCC(c2c[nH]c3ccc(NC(=O)c4cccs4)nc23)CC1,7.1
2,CN1CCC(c2c[nH]c3ccc(NC(=O)C4CCCC4)nc23)CC1,11
3,Cc1cccc(C(=O)Nc2ccc3[nH]cc(C4CCN(C)CC4)c3n2)c1,5.8
4,CN1CCC(c2c[nH]c3ccc(NC(=O)c4ccccn4)nc23)CC1,6.3
5,CN1CCC(c2c[nH]c3ccc(NC(=O)c4ccccc4[N+](=O)[O-])nc23)CC1,19
6,CN1CCC(c2c[nH]c3ccc(NC(=O)C4CCC4)nc23)CC1,8.7
7,CN1CCC(c2c[nH]c3ccc(NC(=O)c4ccco4)nc23)CC1,13
8,CN1CCC(c2c[nH]c3ccc(NC(=O)c4ccccc4)nc23)CC1,7.3
9,CN1CCC(c2c[nH]c3ccc(NC(=O)C4CC4)nc23)CC1,9.8
10,CN1CCC(c2c[nH]c3ccc(NC(=O)c4ccoc4)nc23)CC1,4.6
11,CN1CCC(c2c[nH]c3ccc(NC(=O)c4ccncc4)nc23)CC1,8.4
12,CN1CCC(c2c[nH]c3ccc(NC(=O)c4ccsc4)nc23)CC1,7.4
13,CCCC(=O)Nc1ccc2[nH]cc(C3CCN(C)CC3)c2n1,6.9

# Target: 5-hydroxytryptamine receptor 1B (Homo sapiens, UniProt P28222)
# Sequence (P28222 whole entry): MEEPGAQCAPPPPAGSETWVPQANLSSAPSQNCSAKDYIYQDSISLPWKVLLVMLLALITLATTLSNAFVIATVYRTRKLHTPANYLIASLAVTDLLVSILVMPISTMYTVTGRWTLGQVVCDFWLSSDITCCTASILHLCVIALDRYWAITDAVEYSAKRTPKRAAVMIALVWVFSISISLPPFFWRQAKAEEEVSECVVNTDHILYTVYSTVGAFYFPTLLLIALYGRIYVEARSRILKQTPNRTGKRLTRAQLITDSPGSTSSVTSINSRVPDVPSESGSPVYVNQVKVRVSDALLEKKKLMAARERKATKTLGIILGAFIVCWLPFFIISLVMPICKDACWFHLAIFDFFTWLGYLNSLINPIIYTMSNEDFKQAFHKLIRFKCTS
# Assay: In vitro binding affinity by radioligand binding assay using cell line expressing human 5-hydroxytryptamine 1B receptor
# Method in brief: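 Ki (nM) from radioligand binding on cell lines each expressing one human serotonin receptor subtype. Values are means of at least three determinations with SEM.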
row,SMILES,Ki [nM]
1,CN1CCC(c2c[nH]c3ccc(NC(=O)c4cccs4)nc23)CC1,390
2,CN1CCC(c2c[nH]c3ccc(NC(=O)C4CCCC4)nc23)CC1,640
3,Cc1cccc(C(=O)Nc2ccc3[nH]cc(C4CCN(C)CC4)c3n2)c1,1200
4,CN1CCC(c2c[nH]c3ccc(NC(=O)c4ccccn4)nc23)CC1,1000
5,CN1CCC(c2c[nH]c3ccc(NC(=O)C4CCC4)nc23)CC1,380
6,CN1CCC(c2c[nH]c3ccc(NC(=O)c4ccco4)nc23)CC1,1100
7,CN1CCC(c2c[nH]c3ccc(NC(=O)c4ccccc4)nc23)CC1,820
8,CN1CCC(c2c[nH]c3ccc(NC(=O)C4CC4)nc23)CC1,1700
9,CN1CCC(c2c[nH]c3ccc(NC(=O)c4ccoc4)nc23)CC1,930
10,CN1CCC(c2c[nH]c3ccc(NC(=O)c4ccncc4)nc23)CC1,330
11,CN1CCC(c2c[nH]c3ccc(NC(=O)c4ccsc4)nc23)CC1,1000
